# Results of several laboratories.
# Protocols differ between the studies behind these lines.
# Target: Serine/threonine-protein kinase Nek2 (NEK2, Homo sapiens, UniProt P51955)
# One construct used (P51955 1-445): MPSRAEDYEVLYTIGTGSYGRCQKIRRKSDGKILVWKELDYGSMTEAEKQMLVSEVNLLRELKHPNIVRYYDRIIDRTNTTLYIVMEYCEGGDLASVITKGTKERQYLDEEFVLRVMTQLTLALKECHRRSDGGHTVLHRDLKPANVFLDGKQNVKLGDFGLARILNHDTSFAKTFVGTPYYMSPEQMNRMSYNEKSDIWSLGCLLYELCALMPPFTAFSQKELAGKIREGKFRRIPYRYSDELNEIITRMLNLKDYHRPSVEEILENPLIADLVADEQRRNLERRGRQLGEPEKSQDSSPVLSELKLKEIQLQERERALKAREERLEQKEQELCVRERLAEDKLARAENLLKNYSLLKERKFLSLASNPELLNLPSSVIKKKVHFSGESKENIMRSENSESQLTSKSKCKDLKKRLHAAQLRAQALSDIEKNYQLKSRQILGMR
SMILES,assay,setting,remaining binding
c1cnn2ncc(-c3ccnc(N4CCC45COC5)n3)c2c1,binding,1 µM,95%
C[C@@H](c1ccc(-n2cnc3c(N)ncnc32)cc1)N1CCc2nn(C)c(Cc3ccccc3)c2C1=O,"binding, competition with immobilised ligand",0.1 µM,89%
COc1ccnn2ncc(-c3ccnc(N(C)C)n3)c12,binding,1 µM,92%
Cn1nc(C(F)(F)F)cc1-c1cnc(N2CCc3cc(S(=O)(=O)Nc4c(F)cc(Cl)cc4F)cc(N4CCCC4=O)c32)nc1,"cell-free assay, competition with immobilised ligand",1 µM,100%
c1cncc(-c2cccc(Nc3nccc(NC4CCCCC4)n3)c2)c1,"binding, competition with immobilised ligand",10 µM,97%
O=C(NCCCN1CCOCC1)c1ccc(Nc2nccc(-c3cc4ccccc4s3)n2)cc1,"binding, competition with immobilised ligand",1 µM,94%
CNC(=O)Nc1ccc2c(c1)[C@@]1(CC2)OC(=O)N(CC(=O)N(Cc2ccc(F)cc2)[C@@H](C)C(F)(F)F)C1=O,"cell-free assay, competition with immobilised ligand",1 µM,100%
Nc1ncc2c(n1)-c1c([nH]c3ccc(C#CC4CC4)cc13)CCCC2,"binding, competition with immobilised ligand",1 µM,87%
C=CC(=O)N1CCC(C(=O)NCC(=O)N2CCN(c3nc(-c4cnc(N)nc4C(F)F)nc(N4CCOCC4)n3)CC2)CC1,"binding, competition with immobilised ligand",1 µM,95%
C[C@@H]1CCN(c2nccc(-c3cnn4ncccc34)n2)C1,binding,1 µM,87%
O=C(c1ccc(Nc2nccc(-c3cc4ccccc4s3)n2)cc1)N1CCC(N2CCCC2)CC1,"binding, competition with immobilised ligand",1 µM,95%
COCCOc1nc(-c2ccc(Cl)nc2)nc2c1CN(C(=O)c1ncn3ccccc13)CC2,"cell-free assay, competition with immobilised ligand",0.1 µM,100%
O=C(Nc1c[nH]nc1C(=O)NC1CCNCC1)c1cc(F)cc(F)c1,"binding, competition with immobilised ligand",1 µM,93%
COc1cnc(Nc2cccc(S(N)(=O)=O)c2)nc1N1CCN(c2ccccc2)C(=O)C1,"binding, competition with immobilised ligand",1 µM,98%
O=C(Nc1cccnn1)N1CC(C/C=C/c2cncc(Oc3ccc(C(F)(F)F)cn3)n2)C1,"cell-free assay, competition with immobilised ligand",1 µM,100%
CC1CCCN1c1nccc(-c2cnn3ncccc23)n1 (centres unmarked),binding,1 µM,100%
NS(=O)(=O)c1cc(NC(=O)C2(c3ccccc3Cl)CC2)ccc1Oc1cccc(Cl)c1,"cell-free assay, competition with immobilised ligand",1 µM,86%
O=C(c1ccc(Nc2ncc(Cl)c(-c3ccc(Cl)s3)n2)cc1)N1CCC(N2CCCC2)CC1,"binding, competition with immobilised ligand",1 µM,65%
C[C@H](c1ccnc(Nc2nc3ccc(-c4cc(N(C)C)ncn4)cc3[nH]2)c1)N1CCN(C(=O)CC(F)(F)F)CC1,"cell-free assay, competition with immobilised ligand",0.1 µM,100%
N[C@@H]1CCN(c2nccc(-c3cnn4ncccc34)n2)C1,binding,1 µM,100%
